Source: ChEMBL document CHEMBL2375298, “Isolation, structure determination, and anti-HIV evaluation of tigliane-type diterpenes and biflavonoid from Stellera chamaejasme” (J Nat Prod, 2013)
Activity calls are given as the source filed them. The rule behind the calls is not given here.

What was measured:
[1] = test system: Human immunodeficiency virus 1; assay: Antiviral activity against HIV-1 NL4-3 infected in human MT4 cells assessed as inhibition of viral replication after 4 days by ELISA; assay type: functional
In short: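 MT4 cells infected with HIV-1 NL4-3 at MOI 0.001 in presence of graded compound concentrations; fresh medium with compound added 48 h post-infection to sustain growth. Replication measured by p24 ELISA on day 4 post-infection. EC90 (concentration inhibiting replication by 90%) calculated from dose-response.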

MT4 = assay: Cytotoxicity against human MT4 cells by CellTitre-Glo luminescent assay; assay type: cell-based
[2] = Human immunodeficiency virus 1, NL4-3, MT4, 96 h

Structure (SMILES) | EC90 [1, 2] | IC50 (MT4) | EC90 [1]
CC/C=C\C/C=C\CCC(=O)O[C@@]12[C@H](OC(=O)c3ccccc3)[C@@H](C)[C@@]3(O)[C@@H](C=C(CO)C[C@]4(O)C(=O)C(C)=C[C@@H]34)[C@@H]1C2(C)C | 0.0068 µM | 7.8 µM | –
COc1cc(/C=C/C(=O)OCCCCCCCCCCCCCCCCCCCCCC(=O)OCC(O)CO)ccc1O (configuration not stated) | – | 16.2 µM | –
CCCCCCCC(=O)O[C@@]12[C@H](OC(=O)c3ccccc3)[C@@H](C)[C@@]3(O)[C@H]([C@@H]1C2(C)C)[C@@H](OO)C(CO)=C[C@]1(O)C(=O)C(C)=C[C@@H]31 | 1.52 µM | 15.8 µM | –
O=C(/C=C/CCc1ccccc1)c1ccccc1 | – | – | inactive
C=C(C)[C@]12C[C@@H](COC(C)=O)[C@@]34O[C@]5(O[C@@H]1[C@@H]3[C@@H]1O[C@]1(CO)[C@@H](O)[C@@]1(O)[C@H]4[C@H]([C@H](C)[C@@H]1OC(=O)c1ccccc1)[C@H](C)CCCCCC[C@H]5O)O2 | 0.0004 µM | 4.3 µM | –
CCCCCCCCCC(=O)O[C@@]12[C@H](OC(=O)c3ccccc3)[C@@H](C)[C@@]3(O)[C@H]([C@@H]1C2(C)C)[C@@H](OO)C(CO)=C[C@]1(O)C(=O)C(C)=C[C@@H]31 | 0.49 µM | 3.5 µM | –
COc1ccc([C@@H]2Oc3cc(O)cc(O)c3C(=O)[C@@H]2[C@H]2C(=O)c3c(O)cc(OC)cc3O[C@H]2c2ccc(OC)cc2)cc1 | – | – | inactive
CCCCCCCC(=O)O[C@@]12[C@H](OC(=O)c3ccccc3)[C@@H](C)[C@]3(O)[C@@H]4C=C(C)C(=O)[C@@]4(O)[C@H](O)C(CO)=C[C@H]3[C@@H]1C2(C)C | 0.0038 µM | 17.2 µM | –
COc1ccc([C@@H]2Oc3cc(O)cc(O)c3C(=O)[C@@H]2[C@H]2C(=O)c3c(O)cc(O)cc3O[C@H]2c2ccc(OC)cc2)cc1 | – | – | inactive
CCCCC/C=C\CCC(=O)O[C@@]12[C@H](OC(=O)c3ccccc3)[C@@H](C)[C@@]3(O)[C@@H](C=C(CO)C[C@]4(O)C(=O)C(C)=C[C@@H]34)[C@@H]1C2(C)C | 0.00066 µM | 4.7 µM | –
COc1ccc([C@@H]2Oc3cc(OC)cc(O)c3C(=O)[C@H]2[C@@H]2C(=O)c3c(O)cc(O)cc3O[C@H]2c2ccc(O)cc2)cc1 | 4.21 µM | 17.5 µM | –
CCCCCCCCCC(=O)O[C@@]12[C@H](OC(=O)c3ccccc3)[C@@H](C)[C@@]3(O)[C@@H](C=C(CO)C[C@]4(O)C(=O)C(C)=C[C@@H]34)[C@@H]1C2(C)C [STELLERARIN] | 0.0005 µM | 5.1 µM | –
C=C(C)[C@@]12C[C@@H](COC(=O)c3ccccc3)[C@@]34OC5(O[C@@H]1[C@@H]3[C@@H]1O[C@]1(CO)[C@@H](O)[C@@]1(O)[C@H]4[C@H]([C@H](C)[C@@H]1OC(=O)c1ccccc1)[C@H](C)CCCCCC[C@H]5O)O2 [GNIDIMACRIN] | 0.0004 µM | 4.3 µM | –
